# Assay outcomes as filed in PubChem BioAssay.
# In the library only some 2.1% were active in any assay of this set; here they are far more common.
# M5 antag: antagonists of human muscarinic M5 receptor (CHRM5); inhibition, % at 3 µM; 360,000 tested, 0.59% active; P08912; CHO-hM5 cells, Fluo-8 calcium fluorescence, ACh EC80;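 active = inhibition above a per-plate cutoff, the mean of that plate's test compounds plus 3 SD, cut at about 27% in these data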;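 note: 0% = acetylcholine EC80 with DMSO and 100% = DMSO without agonist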
# CHRM5 PAM: potentiates acetylcholine response at human M5 receptor. P08912. CHO-K1 hM5, Fluo-8 calcium, ACh EC20 PAM; 0% = ACh EC20, 100% = ACh EC100. activation, % at 3 µM. 360,000 tested, 0.3% active. AID 624038;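 active = activation above the run cutoff, the mean activation of all test compounds plus 3 SD, cut at about 18% in these data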
#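 system = human M5 receptor in CHO-K1 cells | compound = one concentration, 3 µM final (nominal) | schedule = Post-acetylcholine fluorescence recording 140 s | signal = Fluo-8 calcium dye fluorescence, kinetic read | benchmarks = low control EC20 acetylcholine (0%), high control EC100 acetylcholine (100%) | repeats = singlicate, one well per test compound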
# M1 antag: human CHRM1 antagonism; CHO-K1 hM1, Fluo-8 calcium fluorescence, ACh EC80 antagonist; inhibition, % at 3 µM; 360,000 tested, 1.3% active; AID 588852;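 active = percent inhibition above its own plate's cutoff, namely the mean of that plate's compound wells plus 3 SD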;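 note: peak over basal fluorescence ratio during 140 s after agonist addition; 0% = ACh EC80 plus DMSO and 100% = DMSO alone without agonist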
# Target sequence (P11229 whole entry, looked up): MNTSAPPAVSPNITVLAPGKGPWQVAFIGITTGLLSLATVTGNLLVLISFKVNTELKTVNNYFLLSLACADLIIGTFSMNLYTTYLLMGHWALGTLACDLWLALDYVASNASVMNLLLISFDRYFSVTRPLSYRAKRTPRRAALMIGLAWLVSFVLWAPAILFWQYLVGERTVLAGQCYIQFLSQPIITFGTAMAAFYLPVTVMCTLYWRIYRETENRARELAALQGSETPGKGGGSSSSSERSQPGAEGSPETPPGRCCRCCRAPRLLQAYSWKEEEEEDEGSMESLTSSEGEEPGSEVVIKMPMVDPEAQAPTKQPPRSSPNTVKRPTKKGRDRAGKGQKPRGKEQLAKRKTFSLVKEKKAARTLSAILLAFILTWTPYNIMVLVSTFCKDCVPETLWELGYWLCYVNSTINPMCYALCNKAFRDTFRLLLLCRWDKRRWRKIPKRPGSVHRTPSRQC
# CHRM1 agonist: agonists of human M1 muscarinic receptor | activation, % at 3 µM | 360,000 tested, 0.33% active | P11229 | CHO-K1 hM1, Fluo-8 calcium fluorescence, agonist mode; 0% DMSO, 100% acetylcholine EC100;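 active = activation above the run's mean compound activation plus 3 SD, cut at about 16% in these data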;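 note: peak over basal fluorescence ratio within a 140 s kinetic read after compound addition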
# M5 ag: CHRM5 agonism in calcium assay; 360,000 tested, 0.19% active; CHO-K1 hM5 cells, Fluo-8 calcium fluorescence; 0% DMSO wells, 100% maximal acetylcholine response; P08912; AID 624037; activation, % at 3 µM;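 active = activation above the run's mean over test compounds plus 3 SD, cut at about 23% in these data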;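 note: signal is peak over basal fluorescence ratio across the kinetic read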
# CHRM1 PAM: potentiates human M1 receptor response to acetylcholine; CHO-K1 hM1, Fluo-8 calcium fluorescence, ACh EC20; 0% = ACh EC20, 100% = maximal ACh; activation, % at 3 µM; 360,000 tested, 0.088% active; AID 588819; in the data active = activation above about 19%, passing the limit was not always enough
# An asterisk follows results filed as active; . = not tested or not shown.
SMILES,M5 antag,CHRM5 PAM,M1 antag,CHRM1 agonist,M5 ag,CHRM1 PAM
CC(C)c1cc(C(=O)NCCc2cccs2)c(N)s1,5.0,0.5,.,.,0.4,.
COc1ccc(N2CCN(C(=O)c3ccc(COc4ccc([N+](=O)[O-])cc4)o3)CC2)cc1,15.6,-12.2,29.6*,0.2,-2.4,-14.8
CC(=O)N1CCN(c2ccccc2NC(=O)COc2cc(C)ccc2C(C)C)CC1,18.0,-12.7,29.6*,1.7,0.3,-10.2
CCc1nn(CC(=O)NCCCN2CCc3ccccc3C2)c(=O)c2cc3sccc3n12,4.8,-10.2,43.7*,-13.5,-5.3,-33.0
CCc1nc2ccc(C(=O)Nc3ccc4c(c3)OCC(=O)N4)cn2c1N(C)C(=O)C1CCCCC1,5.4,-5.5,-12.9,1.3,-0.1,9.8
CCc1cccc(CC)c1N1C(=O)COCC1=O,6.3,-1.6,5.2,-2.6,-1.0,-4.7
C[C@@H]1CN([C@H](C)CO)C(=O)c2cc(C#CC3CCCCC3)cnc2O[C@H]1CN(C)Cc1cccnc1,10.9,-4.1,33.8*,-11.4,-2.7,-28.0
Brc1cccc(OCCCCN2CCCCC2)c1,20.9,-19.9,78.1*,-9.8,-7.0,-26.5
CNC(=S)NCc1ccc2[nH]c(C)cc2c1,1.2,18.2*,-3.2,-11.4,-2.5,14.5
N=C1/C(=C\c2ccc(-c3cccc(C(=O)O)c3)o2)C(=O)N=C2SC=C(c3ccccc3)N12,10.4,-10.7,13.1,0.1,5.0,-5.5
COc1ccc(CNC(=O)c2cccc3c(-c4cccc(C(N)=O)c4)coc23)cc1OC,27.2*,-16.6,38.8*,5.5,9.2,-19.3
O=C(NCCSc1ccccc1)c1ccc(Br)cc1,-1.9,0.6,-7.9,-12.2,-2.9,13.3
CCCCN(CCCC)Cc1ccc(C(=O)NNC(=O)Nc2ccc(Cl)cc2)o1,12.3,-1.9,-14.5,-6.0,-8.1,6.4
O=C(N/N=C/c1ccc(O)cc1)c1ccc(COc2cc(Cl)ccc2Cl)o1,11.5,-6.0,-0.2,35.7*,34.9*,-0.3
Nc1c2c(nc3sc4c(c13)CCCCC4)CCCCC2,8.3,-17.9,50.6*,-6.0,0.4,-23.7
CC(O)[C@H]1CNC(=O)C(=O)N1CCc1cc(C(F)(F)F)cc(C(F)(F)F)c1 (some centres not stated),42.5*,-17.4,-8.2,-0.4,-5.3,8.4
O=[N+]([O-])c1ccc2c(c1)C(O)n1nc(-c3ccc(Cl)cc3Cl)nc1S2 (configuration not stated),0.5,25.1*,12.0,0.0,-2.8,-1.1
CCN1CCCC(OC(=O)C(c2ccccc2)c2ccccc2)C1 (configuration not stated),57.3*,-18.0,71.7,-4.3,-1.3,-25.0
Cc1cc(F)cc(-c2cc(C(=O)NCc3ccc(C(F)(F)F)cc3)[nH]n2)c1,0.7,-2.6,7.7,-3.4,-1.4,-12.0
CCCC1C(=O)Nc2ccccc2N1C(=O)c1ccc(C(C)(C)C)cc1 (configuration not stated),1.5,-4.1,-1.9,-5.6,-1.3,-1.5
O=S(=O)(Nc1ccc(Cc2ccncc2)cc1)c1ccc(Cl)c(Cl)c1,7.2,-20.9,51.8*,-5.1,-7.2,-20.3
CCCc1cc(=O)[nH]c(SCc2nc3ccccc3o2)n1,-7.3,2.6,2.0,-4.3,-0.9,4.0
CC(=O)NNc1cc(C)nc(NS(=O)(=O)c2ccc(C)cc2)n1,-2.4,1.2,-5.6,1.1,0.9,8.2
COc1cc(/C=C/C(=O)OCC(=O)c2ccc(OC(F)F)cc2)ccc1O,3.8,-10.3,5.4,12.4,27.0*,-1.9
OCCCNc1ncnc2c1[nH]c1ccccc12,9.4,-0.4,1.9,-4.2,-0.8,2.7
SMILES,M5 antag,CHRM5 PAM,M1 antag,CHRM1 agonist,M5 ag,CHRM1 PAM
Cc1sc2ncnc(SCC(=O)N3CCCC3=O)c2c1C,-2.3,-3.4,0.9,-4.4,-0.7,8.8
CCCN(C(=O)CSCc1ccccc1C)c1c(N)n(Cc2ccccc2)c(=O)[nH]c1=O,2.2,-3.0,-26.7,5.0,-0.9,25.9*
O=C(CSc1cccc2cccnc12)N/N=C/c1cccc(O)c1,3.1,-7.0,-1.6,1.5,-2.7,-7.8
COC(=O)c1ccc(/C=C/C(=O)OCC(=O)Nc2sccc2C(N)=O)cc1,27.0*,-34.7,47.1*,4.7,6.7,-24.6
CCN=C1SC(C(=O)NCCc2ccccc2)CC(=O)N1CC (configuration not stated),2.3,-33.1,26.0*,-0.8,-1.1,-13.6
COc1ccc(C(=O)CSc2nnc(CN3CCCCC3)n2-c2ccc(F)cc2)cc1,-4.8,2.5,-3.5,16.5*,15.1,4.5
O=S(=O)(c1ccc(Br)s1)n1cccn1,-0.6,-0.9,-2.5,-6.5,-0.3,6.4
Cc1ccccc1C(=O)NNC(=S)NC(=O)c1ccc(Cl)cc1Cl,25.9,-17.0,17.6,85.3*,53.0*,-24.8
C[C@H](CO)N1C[C@H](C)[C@@H](CN(C)Cc2cccc(F)c2)Oc2cc(-c3cccc(C#N)c3)ccc2S1(=O)=O,-7.0,-0.1,-9.5,-1.4,-0.1,-1.2
O=C(O)c1ccc(-c2nc3ccccc3s2)o1,-6.2,10.0,-24.4,-3.2,3.4,6.9
CN1CCN(S(=O)(=O)Cc2ccccc2Cl)CC1,3.6,1.5,0.1,-0.1,-3.5,5.8
COc1ccccc1C(CNc1ncccc1[N+](=O)[O-])N(C)C (configuration not stated),19.0,-4.0,-12.0,-13.1,-6.6,4.0
CC(Sc1nnc(Cc2cccs2)n1C1CCCCC1)C(N)=O (configuration not stated),14.3,0.4,-7.2,-3.0,-0.2,8.3
C=CCSc1nnc(NC(=O)C23CC4CC(CC(NC(C)=O)(C4)C2)C3)s1,-3.9,3.8,-2.7,1.8,-3.7,6.3
COC(=O)c1cc(C(=O)OCC(=O)NC(=O)c2ccccc2)cc([N+](=O)[O-])c1,3.7,3.2,27.6*,-2.3,-3.0,1.7
C=CCNC(=O)CSc1nnc(-c2ccccn2)n1Cc1ccccc1,-4.1,22.1*,7.4,-4.3,-3.2,-3.8
CC(C)N1CCC(N2CCN(Cc3cc(F)ccc3-n3cccn3)CC2CCO)CC1 (configuration not stated),-6.7,21.6*,-11.1,-13.1,-9.1,6.3
